4 compounds from ChEMBL document CHEMBL3046255, “Moluccensins R-Y, limonoids from the seeds of a mangrove, Xylocarpus moluccensis” (2012) can be followed below.

Assay type in all cases: functional
The subject of experiment [1] is Brontispa longissima. The experiment is described as follows: Insecticidal activity against third-instar larvae of Brontispa longissima assessed as mortality at 1 mg/mL after 9 days.
Experiment [2] relates to Brontispa longissima. The experiment is described as follows: Antifeedant activity against third-instar larvae of Brontispa longissima at 1 mg/mL after 48 hr by conventional leaf disk method. The procedure, abridged: (§1)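 Third-instar larvae exposed to test material at 1 mg/mL. Antifeedant rate is given as percent, mean ± SD, and is read after 24 h […] and 48 h […].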

Experiment [3] deals with Brontispa longissima. Kind of experiment: Antifeedant activity against third-instar larvae of Brontispa longissima at 1 mg/mL after 24 hr by conventional leaf disk method. The gist of the method:
as §1

The test system of experiment [4] is Brontispa longissima. Kind of experiment: Antifeedant activity against third-instar larvae of Brontispa longissima after 24 hr by conventional leaf disk method. The procedure, abridged: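 Value is an AFC50: the concentration giving 50% antifeedant activity against third-instar larvae after 24 h exposure.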

In the case of `COC(=O)[C@H](O)[C@H]1C(C)(C)C(=O)[C@@H]2CC3=C4CC(=O)O[C@@H](c5ccoc5)[C@]4(C)CC[C@@H]3[C@@]1(C)C2=O` [6-HYDROXYMEXICANOLIDE], the Activity in the experiment with Brontispa longissima [1] is listed as 20.7%; in the experiment with Brontispa longissima [2], 69.3%; in the experiment on Brontispa longissima [3], 76.6%.

On to `COC(=O)[C@H](O)[C@H]1C(C)(C)[C@H](OC(=O)C(C)C)[C@]2(O)CC3=C4CC(=O)O[C@@H](c5ccoc5)[C@]4(C)CC[C@@H]3[C@@]1(C)C2=O` [MOLUCCENSIN R], for which the Activity in the experiment with Brontispa longissima [1] was 17%; with Brontispa longissima [2], 62.1%; in the experiment with Brontispa longissima [3], 69.6%.

Take `COC(=O)C[C@H]1C(C)(C)[C@H](OC(C)=O)[C@]2(O)CC3=C4CC(=O)O[C@@H](c5ccoc5)[C@]4(C)CC[C@@H]3[C@@]1(C)C2=O` [2-HYDROXYFISSINOLIDE]: the Activity in the experiment on Brontispa longissima [1] is 34.4%; with Brontispa longissima [2], 91.5%; with Brontispa longissima [3] it was 93.7%. The compound also gave an AFC50 with Brontispa longissima [4] of 94 µg/mL.

Turning to `CCC(C)C(=O)O[C@H]1C(C)(C)[C@H]([C@@H](O)C(=O)OC)[C@]2(C)C(=O)[C@@]1(O)CC1=C3CC(=O)O[C@@H](c4ccoc4)[C@]3(C)CC[C@@H]12` (stereo partly drawn) [MOLUCCENSIN S], the Activity with Brontispa longissima [1] worked out at 48.2%; with Brontispa longissima [2], 44.1%; in the experiment with Brontispa longissima [3], 42.3%.
